Tests used:
[1] = test system: Mus musculus; experiment: Toxicity in collagen-induced B10.RIII mouse arthritis model assessed as change in triglyceride level at 3 mg/kg, po qd for 35 days relative to 1% methylcellulose-treated control; assay type: organism-based; design: dose 3 mg/kg, route oral; conditions: in vivo, 840 h
In short: (§1)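 Female B10.RIII mice were immunized at 12–15 weeks with porcine type II collagen emulsified in complete Freund's adjuvant (100 μg intradermal, tail base). Animals were enrolled at first arthritis signs, 10 per group, and dosed orally once daily for five weeks in 1% methylcellulose. Paws were scored 1–4 each (max 16), with AUC taken. Serum was collected at day 35. Femur cortical thickness was measured by microCT in non-immunized, age-matched mice given the same dosing.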

[2] = test system: Mus musculus; experiment: Toxicity in collagen-induced B10.RIII mouse arthritis model assessed as change in body fat at 3 mg/kg, po qd for 35 days relative to 1% methylcellulose-treated control; assay type: organism-based; design: dose 3 mg/kg, route oral; conditions: in vivo, 840 h; in short: as §1
[3] = test system: Mus musculus; experiment: Toxicity in collagen-induced B10.RIII mouse arthritis model assessed as change in insulin level at 3 mg/kg, po qd for 35 days relative to 30% cremophor-treated control; assay type: organism-based; design: dose 3 mg/kg, route oral; conditions: in vivo, 840 h
In short: (§2)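 Female B10.RIII mice were immunized with porcine type II collagen in complete Freund's adjuvant, enrolled at arthritis onset (10/group), and dosed orally once daily for five weeks in 30% cremophor vehicle. Four paws were scored 1–4 (max 16), as AUC. Serum biomarkers were taken at day 35. Femur cortical thickness was measured by microCT in non-immunized, age-matched mice dosed identically.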

[4] = test system: Mus musculus; experiment: Toxicity in collagen-induced B10.RIII mouse arthritis model assessed as change in femur cortical thickness at 30 mg/kg, po qd for 35 days relative to 30% cremophor-treated control; assay type: organism-based; design: dose 30 mg/kg, route oral; conditions: in vivo, 840 h; in short: as §2
[5] = test system: Mus musculus; experiment: Toxicity in collagen-induced B10.RIII mouse arthritis model assessed as change in AUC at 30 mg/kg, po qd for 35 days relative to 1% methylcellulose-treated control; assay type: organism-based; design: dose 30 mg/kg, route oral; conditions: in vivo, 840 h; in short: as §1
[6] = test system: Mus musculus; experiment: Toxicity in collagen-induced B10.RIII mouse arthritis model assessed as change in insulin level at 30 mg/kg, po qd for 35 days relative to 1% methylcellulose-treated control; assay type: organism-based; design: dose 30 mg/kg, route oral; conditions: in vivo, 840 h; in short: as §1
[7] = test system: Mus musculus; experiment: Toxicity in collagen-induced B10.RIII mouse arthritis model assessed as change in body fat at 30 mg/kg, po qd for 35 days relative to 30% cremophor-treated control; assay type: organism-based; design: dose 30 mg/kg, route oral; conditions: in vivo, 840 h; in short: as §2
[8] = test system: Mus musculus; experiment: Toxicity in collagen-induced B10.RIII mouse arthritis model assessed as change in femur cortical thickness at 3 mg/kg, po qd for 35 days relative to 30% cremophor-treated control; assay type: organism-based; design: dose 3 mg/kg, route oral; conditions: in vivo, 840 h; in short: as §2
[9] = test system: Mus musculus; experiment: Toxicity in collagen-induced B10.RIII mouse arthritis model assessed as change in AUC at 30 mg/kg, po qd for 35 days relative to 30% cremophor-treated control; assay type: organism-based; design: dose 30 mg/kg, route oral; conditions: in vivo, 840 h; in short: as §2
[10] = test system: Mus musculus; experiment: Toxicity in collagen-induced B10.RIII mouse arthritis model assessed as change in free fatty acid level at 3 mg/kg, po qd for 35 days relative to 30% cremophor-treated control; assay type: organism-based; design: dose 3 mg/kg, route oral; conditions: in vivo, 840 h; in short: as §2
[11] = test system: Mus musculus; experiment: Toxicity in collagen-induced B10.RIII mouse arthritis model assessed as change in insulin level at 30 mg/kg, po qd for 35 days relative to 30% cremophor-treated control; assay type: organism-based; design: dose 30 mg/kg, route oral; conditions: in vivo, 840 h; in short: as §2
[12] = test system: Mus musculus; experiment: Toxicity in collagen-induced B10.RIII mouse arthritis model assessed as change in body fat at 30 mg/kg, po qd for 35 days relative to 1% methylcellulose-treated control; assay type: organism-based; design: dose 30 mg/kg, route oral; conditions: in vivo, 840 h; in short: as §1
[13] = test system: Mus musculus; experiment: Toxicity in collagen-induced B10.RIII mouse arthritis model assessed as change in femur cortical thickness at 30 mg/kg, po qd for 35 days relative to 1% methylcellulose-treated control; assay type: organism-based; design: dose 30 mg/kg, route oral; conditions: in vivo, 840 h; in short: as §1
[14] = target: T1, Glucocorticoid receptor (Homo sapiens) (UniProt P04150); experiment: Agonist activity at glucocorticoid receptor in human […] cells assessed as suppression of vitamin D-induced osteocalcin production at 2 uM after 48 hrs by Gla-type osteocalcin ELISA relative to dexomethasone; assay type: cell-based
T1 sequence (whole entry): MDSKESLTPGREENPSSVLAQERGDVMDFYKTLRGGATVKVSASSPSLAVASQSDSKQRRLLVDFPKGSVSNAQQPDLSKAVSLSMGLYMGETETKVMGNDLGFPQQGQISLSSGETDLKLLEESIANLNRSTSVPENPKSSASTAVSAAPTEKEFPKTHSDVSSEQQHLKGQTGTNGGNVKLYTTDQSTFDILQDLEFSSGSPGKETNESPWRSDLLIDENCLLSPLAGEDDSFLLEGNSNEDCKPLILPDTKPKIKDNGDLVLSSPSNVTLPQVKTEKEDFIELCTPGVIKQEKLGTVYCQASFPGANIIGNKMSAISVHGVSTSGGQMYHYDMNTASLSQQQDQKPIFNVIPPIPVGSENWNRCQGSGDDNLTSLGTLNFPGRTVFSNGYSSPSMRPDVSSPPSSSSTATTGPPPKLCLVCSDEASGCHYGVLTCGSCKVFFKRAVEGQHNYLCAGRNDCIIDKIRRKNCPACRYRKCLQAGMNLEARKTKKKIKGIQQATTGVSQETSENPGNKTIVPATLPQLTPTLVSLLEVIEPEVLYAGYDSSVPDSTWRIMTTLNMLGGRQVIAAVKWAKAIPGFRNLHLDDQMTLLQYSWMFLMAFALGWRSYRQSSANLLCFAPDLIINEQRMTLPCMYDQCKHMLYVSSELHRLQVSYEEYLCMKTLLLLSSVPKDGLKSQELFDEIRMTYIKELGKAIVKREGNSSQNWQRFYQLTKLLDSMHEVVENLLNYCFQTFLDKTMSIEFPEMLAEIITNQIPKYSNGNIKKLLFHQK
In short: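 MG-63 human osteosarcoma cells plated at 20000/well in DMEM/F-12 with 1% charcoal-filtered FBS and 10 μg/mL vitamin C. Medium refreshed next day, then vitamin D (10 nM final) added with compound (2 × 10−6 to 10−10 M), duplicates. Incubated 48 h at 37 °C; supernatant osteocalcin measured by Gla-type ELISA. Vitamin D-only wells = 100%. Max efficacy at 2 μM is relative to dexamethasone (100%).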

[15] = test system: Mus musculus; experiment: Toxicity in collagen-induced B10.RIII mouse arthritis model assessed as change in AUC at 3 mg/kg, po qd for 35 days relative to 1% methylcellulose-treated control; assay type: organism-based; design: dose 3 mg/kg, route oral; conditions: in vivo, 840 h; in short: as §1
[16] = test system: Mus musculus; experiment: Toxicity in collagen-induced B10.RIII mouse arthritis model assessed as change in body fat at 3 mg/kg, po qd for 35 days relative to 30% cremophor-treated control; assay type: organism-based; design: dose 3 mg/kg, route oral; conditions: in vivo, 840 h; in short: as §2
[17] = test system: Mus musculus; experiment: Toxicity in collagen-induced B10.RIII mouse arthritis model assessed as change in insulin level at 3 mg/kg, po qd for 35 days relative to 1% methylcellulose-treated control; assay type: organism-based; design: dose 3 mg/kg, route oral; conditions: in vivo, 840 h; in short: as §1
[18] = test system: Mus musculus; experiment: Toxicity in collagen-induced B10.RIII mouse arthritis model assessed as change in triglyceride level at 30 mg/kg, po qd for 35 days relative to 1% methylcellulose-treated control; assay type: organism-based; design: dose 30 mg/kg, route oral; conditions: in vivo, 840 h; in short: as §1
[19] = test system: Mus musculus; experiment: Toxicity in collagen-induced B10.RIII mouse arthritis model assessed as change in AUC at 3 mg/kg, po qd for 35 days relative to 30% cremophor-treated control; assay type: organism-based; design: dose 3 mg/kg, route oral; conditions: in vivo, 840 h; in short: as §2
[20] = test system: Mus musculus; experiment: Toxicity in collagen-induced B10.RIII mouse arthritis model assessed as change in free fatty acid level at 30 mg/kg, po qd for 35 days relative to 30% cremophor-treated control; assay type: organism-based; design: dose 30 mg/kg, route oral; conditions: in vivo, 840 h; in short: as §2
[21] = test system: Mus musculus; experiment: Toxicity in collagen-induced B10.RIII mouse arthritis model assessed as change in femur cortical thickness at 3 mg/kg, po qd for 35 days relative to 1% methylcellulose-treated control; assay type: organism-based; design: dose 3 mg/kg, route oral; conditions: in vivo, 840 h; in short: as §1
[22] = test system: Mus musculus; experiment: Toxicity in collagen-induced B10.RIII mouse arthritis model assessed as change in free fatty acid level at 30 mg/kg, po qd for 35 days relative to 1% methylcellulose-treated control; assay type: organism-based; design: dose 30 mg/kg, route oral; conditions: in vivo, 840 h; in short: as §1
[23] = test system: Mus musculus; experiment: Toxicity in collagen-induced B10.RIII mouse arthritis model assessed as change in free fatty acid level at 3 mg/kg, po qd for 35 days relative to 1% methylcellulose-treated control; assay type: organism-based; design: dose 3 mg/kg, route oral; conditions: in vivo, 840 h; in short: as §1

Emax [14]: 78%
SMILES: C[C@]12C=CC(=O)C=C1CC[C@@H]1[C@@H]2[C@@H](O)C[C@@]2(C)[C@H]1CC[C@]2(O)C(=O)CO [PREDNISOLONE]
Activity [1]: 21%
Activity [2]: 48%
Activity [3]: 36%
Activity [4]: -22%
Activity [5]: -78%
Activity [6]: 103%
Activity [7]: 71%
Activity [8]: -13%
Activity [9]: -90%
Activity [10]: 30%
Activity [11]: 703%
Activity [12]: 68%
Activity [13]: -18%
Activity [15]: -43%
Activity [16]: 30%
Activity [17]: 62%
Activity [18]: 226%
Activity [19]: -55%
Activity [20]: 54%
Activity [21]: -9%
Activity [22]: 44%
Activity [23]: 39%
